In assay [1] the target is T1, Pituitary adenylate cyclase-activating polypeptide type I receptor (Homo sapiens, UniProt P41586). Briefly: Agonist activity at human recombinant PAC1 receptor expressed in CHO cells assessed as PACAP38-induced calcium mobilization by FLIPR assay relative to PACAP38. Format: functional, cell-based. The procedure, abridged:
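CHO cells stably expressing recombinant human PAC1, plated 24 h before assay, loaded with fluo-4 AM for 60 min at 37 °C in the dark, then rinsed into HBSS for 15 min at 37 °C. Peptide was added 18 s into a 150 s read (ex 480/em 525 nm), at final concentrations of 1 × 10-12 to 1 × 10^-5 M. Response was normalised to 1 × 10^-5 M PACAP38 on each plate. EC50 and efficacy came from nonlinear regression; 4-10 independent assays in duplicate.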
Target sequence in this assay (P41586 21-468 limits assumed): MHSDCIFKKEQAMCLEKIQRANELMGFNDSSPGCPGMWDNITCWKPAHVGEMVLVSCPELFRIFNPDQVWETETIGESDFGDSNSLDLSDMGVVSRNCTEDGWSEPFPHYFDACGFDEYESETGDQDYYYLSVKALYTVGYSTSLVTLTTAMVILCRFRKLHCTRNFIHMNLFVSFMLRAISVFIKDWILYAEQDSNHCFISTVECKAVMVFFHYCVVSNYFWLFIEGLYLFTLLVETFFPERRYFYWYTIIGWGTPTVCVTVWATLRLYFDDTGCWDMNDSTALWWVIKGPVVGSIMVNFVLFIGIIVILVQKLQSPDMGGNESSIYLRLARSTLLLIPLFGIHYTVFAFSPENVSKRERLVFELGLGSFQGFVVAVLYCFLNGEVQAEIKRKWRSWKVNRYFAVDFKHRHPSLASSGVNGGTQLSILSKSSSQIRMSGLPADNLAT

Assay [2] concerns the target T1, Pituitary adenylate cyclase-activating polypeptide type I receptor. Briefly: Agonist activity at human recombinant PAC1 receptor expressed in CHO cells assessed as PACAP38-induced calcium mobilization by FLIPR assay. It is filed as functional, cell-based. The procedure, abridged:
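CHO cells stably expressing recombinant human PAC1, plated 24 h before assay, loaded with fluo-4 AM for 60 min at 37 °C in the dark, then rinsed into HBSS for 15 min at 37 °C. EC50 and efficacy came from nonlinear regression; 4-10 independent assays in duplicate.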
A general note: Calcium flux is commonly read through the fluorescence of an indicator in the cells.
Target sequence in this assay (P41586 whole entry): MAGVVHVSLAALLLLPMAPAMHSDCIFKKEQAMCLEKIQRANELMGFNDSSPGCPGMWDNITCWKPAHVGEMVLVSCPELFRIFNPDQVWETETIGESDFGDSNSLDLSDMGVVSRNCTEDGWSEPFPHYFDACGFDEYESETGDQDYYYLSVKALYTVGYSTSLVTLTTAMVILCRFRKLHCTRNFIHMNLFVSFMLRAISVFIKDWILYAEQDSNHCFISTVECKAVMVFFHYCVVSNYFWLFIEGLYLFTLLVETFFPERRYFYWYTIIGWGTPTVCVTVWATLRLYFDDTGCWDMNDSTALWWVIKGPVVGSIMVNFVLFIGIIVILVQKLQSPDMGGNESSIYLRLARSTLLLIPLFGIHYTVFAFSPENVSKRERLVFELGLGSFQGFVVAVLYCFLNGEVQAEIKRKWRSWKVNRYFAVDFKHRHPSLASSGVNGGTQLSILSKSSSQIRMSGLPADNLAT

Assay [3] shares this target. The experiment in a line: Displacement of [125I]Ac-PACAP27 from human recombinant PAC1 receptor expressed in CHO cells by gamma- counter. It is filed as cell-based. Background: Displacement assays read how much labelled ligand stays bound in the presence of the test substance.
Target sequence in this assay (P41586 whole entry): as above

In ChEMBL document CHEMBL1138520, “Molecular and conformational determinants of pituitary adenylate cyclase-activating polypeptide (PACAP) for activation of the PAC1 receptor” (J Med Chem, 2009) one finds Emax, EC50 and IC50 data, which are given here for nine molecules.

Molecules are shown by their SMILES. Where a SMILES comes first, the peptide text is derived from it.

The Emax is the greatest response seen or fitted, relative to the assay's reference. One may read the EC50 as the concentration at which the effect is half-maximal. A word on the IC50: it is the midpoint of a concentration-inhibition curve. As for `CC[C@H](C)[C@H](NC(=O)CNC(=O)[C@H](CCC(=O)O)NC(=O)[C@H](CO)NC(=O)[C@@H](N)Cc1cnc[nH]1)C(=O)N[C@@H](Cc1ccccc1)C(=O)N[C@H](C(=O)N[C@@H](CC(=O)O)C(=O)N[C@@H](CO)C(=O)N[C@@H](Cc1ccc(O)cc1)C(=O)N[C@@H](CO)C(=O)N[C@@H](CCCNC(=N)N)C(=O)N[C@@H](Cc1ccc(O)cc1)C(=O)N[C@@H](CCCNC(=N)N)C(=O)N[C@@H](CCCCN)C(=O)N[C@@H](CCC(N)=O)C(=O)N[C@@H](CCSC)C(=O)N[C@@H](C)C(=O)N[C@H](C(=O)N[C@@H](CCCCN)C(=O)N[C@@H](CCCCN)C(=O)N[C@@H](Cc1ccc(O)cc1)C(=O)N[C@@H](CC(C)C)C(=O)N[C@@H](C)C(=O)N[C@@H](C)C(=O)N[C@H](C(=O)N[C@@H](CC(C)C)C(N)=O)C(C)C)C(C)C)[C@@H](C)O`, in assay [1], the Emax worked out at 90.5%. For the same molecule, the EC50 in assay [2] is 20.6 nM. In addition, the IC50 in assay [3] was 10.6 nM.
For `CC[C@H](C)[C@H](NC(=O)CNC(=O)[C@H](CC(=O)O)NC(=O)[C@H](CO)NC(=O)[C@@H](N)Cc1cnc[nH]1)C(=O)N[C@@H](Cc1ccccc1)C(=O)N(C)[C@H](C(=O)N[C@@H](CC(=O)O)C(=O)N[C@@H](CO)C(=O)N[C@@H](Cc1ccc(O)cc1)C(=O)N[C@@H](CO)C(=O)N[C@@H](CCCNC(=N)N)C(=O)N[C@@H](Cc1ccc(O)cc1)C(=O)N[C@@H](CCCNC(=N)N)C(=O)N[C@@H](CCCCN)C(=O)N[C@@H](CCC(N)=O)C(=O)N[C@@H](CCSC)C(=O)N[C@@H](C)C(=O)N[C@H](C(=O)N[C@@H](CCCCN)C(=O)N[C@@H](CCCCN)C(=O)N[C@@H](Cc1ccc(O)cc1)C(=O)N[C@@H](CC(C)C)C(=O)N[C@@H](C)C(=O)N[C@@H](C)C(=O)N[C@H](C(=O)N[C@@H](CC(C)C)C(=O)NCC(=O)N[C@@H](CCCCN)C(=O)N[C@@H](CCCNC(=N)N)C(=O)N[C@@H](Cc1ccc(O)cc1)C(=O)N[C@@H](CCCCN)C(=O)N[C@@H](CCC(N)=O)C(=O)N[C@@H](CCCNC(=N)N)C(=O)N[C@H](C(=O)N[C@@H](CCCCN)C(=O)N[C@@H](CC(N)=O)C(=O)N[C@@H](CCCCN)C(N)=O)C(C)C)C(C)C)C(C)C)[C@@H](C)O` the same measures were 40%, 1010 nM and 1010 nM.
For the molecule `CSCC[C@H](NC(=O)[C@H](CCC(N)=O)NC(=O)[C@H](CCCCN)NC(=O)[C@H](CCCNC(=N)N)NC(=O)[C@H](Cc1ccc(O)cc1)NC(=O)[C@H](CCCNC(=N)N)NC(=O)[C@H](CO)NC(=O)[C@H](Cc1ccc(O)cc1)NC(=O)[C@H](CO)NC(=O)[C@H](CC(=O)O)NC(=O)[C@@H](NC(=O)[C@H](Cc1ccccc1)NC(=O)[C@H](CC(C)C)N1CC[C@H](NC(=O)[C@H](CC(=O)O)NC(=O)[C@H](CO)NC(=O)[C@@H](N)Cc2cnc[nH]2)C1=O)[C@@H](C)O)C(=O)N[C@@H](C)C(=O)N[C@H](C(=O)N[C@@H](CCCCN)C(=O)N[C@@H](CCCCN)C(=O)N[C@@H](Cc1ccc(O)cc1)C(=O)N[C@@H](CC(C)C)C(=O)N[C@@H](C)C(=O)N[C@@H](C)C(=O)N[C@H](C(=O)N[C@@H](CC(C)C)C(N)=O)C(C)C)C(C)C`, the Emax in assay [1] stood at 54.1%. Moreover, the EC50 in assay [2] was determined as 1030 nM. For the same molecule, the IC50 in assay [3] stood at 1980 nM.
For `CC[C@H](C)[C@H](NC(=O)CNC(=O)[C@H](CC(=O)O)NC(=O)[C@H](CO)NC(=O)[C@@H](N)Cc1cnc[nH]1)C(=O)N[C@@H](Cc1ccc(O)cc1)C(=O)N[C@H](C(=O)N[C@@H](CC(=O)O)C(=O)N[C@@H](CO)C(=O)N[C@@H](Cc1ccc(O)cc1)C(=O)N[C@@H](CO)C(=O)N[C@@H](CCCNC(=N)N)C(=O)N[C@@H](Cc1ccc(O)cc1)C(=O)N[C@@H](CCCNC(=N)N)C(=O)N[C@@H](CCCCN)C(=O)N[C@@H](CCC(N)=O)C(=O)N[C@@H](CCSC)C(=O)N[C@@H](C)C(=O)N[C@H](C(=O)N[C@@H](CCCCN)C(=O)N[C@@H](CCCCN)C(=O)N[C@@H](Cc1ccc(O)cc1)C(=O)N[C@@H](CC(C)C)C(=O)N[C@@H](C)C(=O)N[C@@H](C)C(=O)N[C@H](C(=O)N[C@@H](CC(C)C)C(=O)NCC(=O)N[C@@H](CCCCN)C(=O)N[C@@H](CCCNC(=N)N)C(=O)N[C@@H](Cc1ccc(O)cc1)C(=O)N[C@@H](CCCCN)C(=O)N[C@@H](CCC(N)=O)C(=O)N[C@@H](CCCNC(=N)N)C(=O)N[C@H](C(=O)N[C@@H](CCCCN)C(=O)N[C@@H](CC(N)=O)C(=O)N[C@@H](CCCCN)C(N)=O)C(C)C)C(C)C)C(C)C)[C@@H](C)O` (H-HSDGIYTDSYSRYRKQMAVKKYLAAVLGKRYKQRVKNK-NH2) the same measures were 99.4%, 2.7 nM and 6.7 nM.
On to `CC[C@H](C)[C@@H](C(=O)N[C@@H](Cc1ccccc1)C(=O)N[C@H](C(=O)N[C@@H](CC(=O)O)C(=O)N[C@@H](CO)C(=O)N[C@@H](Cc1ccc(O)cc1)C(=O)N[C@@H](CO)C(=O)N[C@@H](CCCNC(=N)N)C(=O)N[C@@H](Cc1ccc(O)cc1)C(=O)N[C@@H](CCCNC(=N)N)C(=O)N[C@@H](CCCCN)C(=O)N[C@@H](CCC(N)=O)C(=O)N[C@@H](CCSC)C(=O)N[C@@H](C)C(=O)N[C@H](C(=O)N[C@@H](CCCCN)C(=O)N[C@@H](CCCCN)C(=O)N[C@@H](Cc1ccc(O)cc1)C(=O)N[C@@H](CC(C)C)C(=O)N[C@@H](C)C(=O)N[C@@H](C)C(=O)N[C@H](C(=O)N[C@@H](CC(C)C)C(N)=O)C(C)C)C(C)C)[C@@H](C)O)N(C)C(=O)CNC(=O)[C@H](CC(=O)O)NC(=O)[C@H](CO)NC(=O)[C@@H](N)Cc1cnc[nH]1`, for which the Emax in assay [1] was 34.5%. Further, the EC50 in assay [2] stood at 1810 nM. In addition, in assay [3], the IC50 is 1770 nM.
As to `CC[C@H](C)[C@H](NC(=O)CNC(=O)[C@H](CC(=O)O)NC(=O)[C@@H]1CCCN1C(=O)[C@@H](N)Cc1cnc[nH]1)C(=O)N[C@@H](Cc1ccccc1)C(=O)N[C@H](C(=O)N[C@@H](CC(=O)O)C(=O)N[C@@H](CO)C(=O)N[C@@H](Cc1ccc(O)cc1)C(=O)N[C@@H](CO)C(=O)N[C@@H](CCCNC(=N)N)C(=O)N[C@@H](Cc1ccc(O)cc1)C(=O)N[C@@H](CCCNC(=N)N)C(=O)N[C@@H](CCCCN)C(=O)N[C@@H](CCC(N)=O)C(=O)N[C@@H](CCSC)C(=O)N[C@@H](C)C(=O)N[C@H](C(=O)N[C@@H](CCCCN)C(=O)N[C@@H](CCCCN)C(=O)N[C@@H](Cc1ccc(O)cc1)C(=O)N[C@@H](CC(C)C)C(=O)N[C@@H](C)C(=O)N[C@@H](C)C(=O)N[C@H](C(=O)N[C@@H](CC(C)C)C(=O)NCC(=O)N[C@@H](CCCCN)C(=O)N[C@@H](CCCNC(=N)N)C(=O)N[C@@H](Cc1ccc(O)cc1)C(=O)N[C@@H](CCCCN)C(=O)N[C@@H](CCC(N)=O)C(=O)N[C@@H](CCCNC(=N)N)C(=O)N[C@H](C(=O)N[C@@H](CCCCN)C(=O)N[C@@H](CC(N)=O)C(=O)N[C@@H](CCCCN)C(N)=O)C(C)C)C(C)C)C(C)C)[C@@H](C)O`, the Emax in assay [1] worked out at 89.3%. In addition, the EC50 in assay [2] stood at 4.1 nM. For the same molecule, in assay [3], the IC50 came to 8.5 nM.
`CC[C@H](C)[C@H](NC(=O)CNC(=O)[C@H](CC(=O)O)NC(=O)[C@H](CO)NC(=O)[C@H](C)N)C(=O)N[C@@H](Cc1ccccc1)C(=O)N[C@H](C(=O)N[C@@H](CC(=O)O)C(=O)N[C@@H](CO)C(=O)N[C@@H](Cc1ccc(O)cc1)C(=O)N[C@@H](CO)C(=O)N[C@@H](CCCNC(=N)N)C(=O)N[C@@H](Cc1ccc(O)cc1)C(=O)N[C@@H](CCCNC(=N)N)C(=O)N[C@@H](CCCCN)C(=O)N[C@@H](CCC(N)=O)C(=O)N[C@@H](CCSC)C(=O)N[C@@H](C)C(=O)N[C@H](C(=O)N[C@@H](CCCCN)C(=O)N[C@@H](CCCCN)C(=O)N[C@@H](Cc1ccc(O)cc1)C(=O)N[C@@H](CC(C)C)C(=O)N[C@@H](C)C(=O)N[C@@H](C)C(=O)N[C@H](C(=O)N[C@@H](CC(C)C)C(N)=O)C(C)C)C(C)C)[C@@H](C)O`: in assay [1], the Emax turned out to be 70%. Besides, the EC50 in assay [2] was 174 nM. Besides, the IC50 in assay [3] came out at 335 nM.
For `CC[C@H](C)[C@H](NC(=O)CNC(=O)[C@H](CC(=O)O)NC(=O)[C@@H]1CCCN1C(=O)[C@@H](N)Cc1cnc[nH]1)C(=O)N[C@@H](Cc1ccccc1)C(=O)N[C@H](C(=O)N[C@@H](CC(=O)O)C(=O)N[C@@H](CO)C(=O)N[C@@H](Cc1ccc(O)cc1)C(=O)N[C@@H](CO)C(=O)N[C@@H](CCCNC(=N)N)C(=O)N[C@@H](Cc1ccc(O)cc1)C(=O)N[C@@H](CCCNC(=N)N)C(=O)N[C@@H](CCCCN)C(=O)N[C@@H](CCC(N)=O)C(=O)N[C@@H](CCSC)C(=O)N[C@@H](C)C(=O)N[C@H](C(=O)N[C@@H](CCCCN)C(=O)N[C@@H](CCCCN)C(=O)N[C@@H](Cc1ccc(O)cc1)C(=O)N[C@@H](CC(C)C)C(=O)N[C@@H](C)C(=O)N[C@@H](C)C(=O)N[C@H](C(=O)N[C@@H](CC(C)C)C(N)=O)C(C)C)C(C)C)[C@@H](C)O` the same measures were 94.2%, 7.4 nM and 7.8 nM.
For `CC[C@H](C)[C@H](NC(=O)CNC(=O)[C@H](CC(=O)O)NC(=O)C(C)(C)NC(=O)[C@@H](N)Cc1cnc[nH]1)C(=O)N[C@@H](Cc1ccccc1)C(=O)N[C@H](C(=O)N[C@@H](CC(=O)O)C(=O)N[C@@H](CO)C(=O)N[C@@H](Cc1ccc(O)cc1)C(=O)N[C@@H](CO)C(=O)N[C@@H](CCCNC(=N)N)C(=O)N[C@@H](Cc1ccc(O)cc1)C(=O)N[C@@H](CCCNC(=N)N)C(=O)N[C@@H](CCCCN)C(=O)N[C@@H](CCC(N)=O)C(=O)N[C@@H](CCSC)C(=O)N[C@@H](C)C(=O)N[C@H](C(=O)N[C@@H](CCCCN)C(=O)N[C@@H](CCCCN)C(=O)N[C@@H](Cc1ccc(O)cc1)C(=O)N[C@@H](CC(C)C)C(=O)N[C@@H](C)C(=O)N[C@@H](C)C(=O)N[C@H](C(=O)N[C@@H](CC(C)C)C(N)=O)C(C)C)C(C)C)[C@@H](C)O`, the Emax in assay [1] was determined as 104%. Further, the concentration giving a half-maximal response (EC50) in assay [2] came out at 10.1 nM. Also, the IC50 in assay [3] came out at 9.5 nM.
